Measured values reported in the EternaBench riboswitch data.

Tested on: MS2 coat protein
Test: apparent Kd, MS2 coat protein; higher = weaker binding; RNA-MaP array; FMN 200 µM where present
Outline: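 Two titrations, one without ligand and one with constant ligand, were run with SNAP-549-labelled MS2 coat protein from 0.7 or 1.5 nM, doubling to 3 µM. The targets were designs transcribed by stalled E. coli RNA polymerase on Illumina sequencing-chip clusters, in 100 mM Tris-HCl pH 7.5, 80 mM KCl, 4 mM MgCl2, BSA, DTT, yeast tRNA and Tween-20. The apparent Kd is the median of filtered per-cluster binding-curve fits, with green signal normalised to red-channel RNA signal and control-cluster median Fmax.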

[1] = designed as: OFF switch for flavin mononucleotide, no ligand
[2] = ligand present: flavin mononucleotide, designed as: OFF switch for flavin mononucleotide
[3] = designed as: ON switch for flavin mononucleotide, no ligand
[4] = ligand present: flavin mononucleotide, designed as: ON switch for flavin mononucleotide

Sequence | apparent Kd [1] | apparent Kd [2] | apparent Kd [3] | apparent Kd [4]
GUAGUGUGAGGAUAUGAUUAAUAGACGGGAUUGCGACUGCAUCAGAAGGCACAUGAGGAUCACCCAUGUAUGAA | 18.8 nM | 51.9 nM | – | –
GUAUACGAUGAGGAUAUAUGAUAUCAAAGCAUCAUAGAAGGCAUCACAUGAGGAUCACCCAUGUGAUCUUCUAG | 15.7 nM | 52.6 nM | – | –
GUAUAGAUUACAUGAGGAUCACCCAUGUCAGAACGGGUAAUCAGAAGGUAUUAUUAGAGAAAGGGUAAGGAUAUGAUUUUAUAU | – | – | 598 nM | 389 nM
GUAUCAUACCAAGGAUAUUUAGGACUUUGAUAGACAUGAGGAUCACCCAUGUGGCGUUAGUCACGGGAGAAGGUGGUAUGAUAC | – | – | 57.4 nM | 18.4 nM
GUAUGAGCGAUAGGAUAUACUGAGAUUGAAUGGGUAGAAGGAUCACUUGUGUGGAAGACAUGAGGAUCACCCAUGUCACGGGCC | – | – | 52.3 nM | 157 nM
GUAUGAUUAAGAGGAUAUAUACAACAUGAGGAUCACCCAUGUACCCGUGUAGUAGAAGGUUUGUUUUUAUAUAAUAAUAUAAUU | – | – | 26.6 nM | 19.1 nM
GUCACACACCGCUCCGUGUCUGACAUGAGGAUCACCCAUGUGAGAAGGUAGCGUCGCAGUGACGUUAAGGAUAUCACGUACAGA | 4.81 nM | 5.2 nM | – | –
GUCAGCUCGUCAGGAUAUACAUGAGGAUCACCCAUGUGAUCAAUAGCAGCUUCGGCUGCAUUAAUGUAGAAGGGACGAGCUGAU | 267 nM | 69.2 nM | – | –
GUCAGCUCGUCAGGAUAUACAUGAUAGAUCGAUUAAUUAAUUAAUUUAACAUGAGGAUCACCCAUGUAGAAGGGACGAGCUGAU | 109 nM | 84.2 nM | – | –
GUCAGCUCGUGAGGAUAUACAAAACUGCUUCGGCAGUGUAUUAAGAUCACAUGAGGAUCACCCAUGUAGAAGGCACGAGCUGAU | 8.71 nM | 82.3 nM | – | –
GUCAGCUCGUGAGGAUAUACAACACUGCUUCGGCAGUGUAUUAAGAUCACAUGAGGAUCACCCAUGUAGAAGGCACGAGCGGAU | 14.4 nM | 244 nM | – | –
GUCAGCUCGUGAGGAUAUACAACACUGCUUCGGCAGUGUAUUAAGUUCACAUGAGGAUCACCCAUGUAGAAGGCACGAGCUGAU | 5.56 nM | 6.8 nM | – | –
GUCAGCUCGUGAGGAUAUACAUGUGCUGGAUACAGCAUUAAAUAAUUCACAUGAGGAUCACCCAUGUAGAAGGCACGAGCUGAU | 17.9 nM | 42.9 nM | – | –
GUCAUGUAAGGAUAUCUUACAUGUGACUUCGGUCACUGUCAAGAGAAGGUACAUGAGGAUCACCCAUGUUCGAC | 17.2 nM | 21.8 nM | – | –
GUCAUGUAAGGAUAUCUUACAUGUGACUUCGGUCACUGUCGAGAGAAGGUACAUGAGGAUCACCCAUGUUCGAC | 17.3 nM | 24 nM | – | –
GUCCAACAUGAGGAUCACCCAUGUGAGGAUAUGCGAAUUUCAUCAAAAGAUGAAAUUUGCAGAAGGCACAGGAC | 20.2 nM | 32.8 nM | – | –
GUCCACAUGAGGAUCACCCAUGUGAGAAGGUUGGUUUUGUUGAGGUAGUGGUUUGCCUUGGUGGUAGAGGAUAUUGAUGGGUUA | 7.7 nM | 7.33 nM | – | –
GUCCUCUCUGAGGAUAUUAUCUGGUCCGAUUGAUAAGAAGGCAGUACAUGAGGAUCACCCAUGUGGGUCGUCUG | 53.5 nM | 77.7 nM | – | –
GUCGAGUGAGGAUAUGGUGAGUAGUGCCAGAGCGCUGCUCACCAGAAGGCACAUGAGGAUCACCCAUGUAUGUC | 12.9 nM | 20.8 nM | – | –

Sequence | apparent Kd [1] | apparent Kd [2] | apparent Kd [3] | apparent Kd [4]
GUCGAGUGAGGAUAUGGUGAGUAGUGCCUGAGCGCUGCUCACCAGAAGGCACAUGAGGAUCACCCAUGUAUGAC | 18.2 nM | 23.9 nM | – | –
GUCGAUGUAGGAUAUUUCCACCCGCACAUGAGGAUCACCCAUGUGACCUUUUUCCGCUGGAAAGAAGGACGCGACA | 19.8 nM | 28.4 nM | – | –
GUCGGAAACGACAAAAGUAUGGAUCCAGAAGGCAUGUACAUGAGGAUCACCCAUGUCUAAAGAUAUGAGGAUAUGGAUCCAUAC | – | – | 6.71 nM | 5.18 nM
GUCGGAAACGACAAAAGUAUGGAUCCAGAAGGUAUGAAACAUGAGGAUCACCCAUGUCAAAGACAUGAGGAUAUGGAUCCAUAC | – | – | 32.4 nM | 9.54 nM
GUCGGGAUUACAUGAGGAUCACCCAUGUCAGAACGGGCAGUCAGAAGGUGCCAUUAGGGAGAGGGUAAGGAUAUGAUUUUUGGC | – | – | 11.3 nM | 9.92 nM
GUCGUGUGAGGAUAUGGAUAGACGCAGUGACAGUAAGCGACCUAGAAGGCACAUGAGGAUCACCCAUGUAUGUG | 45.5 nM | 84.1 nM | – | –
GUCUCGUCAGGAUAUGACGCUACAUUUUCUUUUUAGAAGAGUCAGAAGGGACAUGAGGAUCACCCAUGUGAUUC | 430 nM | 596 nM | – | –
GUCUUAUUACAGAAGGUGUUUUACAUGAGGAUCACCCAUGUUUUAUUGUUUAAAUUUGAUAUUUACAAGGAUAUGUACUAAUCU | – | – | 25.1 nM | 21 nM
GUCUUCCUAGGAUAUACAUGAGGAUCACCCAUGUACAGUUUCGUCUUGGGAUACUCGCGUAGAAGGAGGUGGUU | 33.2 nM | 37.3 nM | – | –
GUCUUGUCAGGAUAUCUUACAUAACAAUCGUAGUUACAAUUGGAGAAGGGACAUGAGGAUCACCCAUGUUAGCC | 18.7 nM | 21 nM | – | –
GUGAAACAUGAGGAUCACCCAUGUGAGGAUAUGUUUUAGUACUGCUGACAGUACAUCUAUAGAAGGCACAAAGG | 26.8 nM | 29.9 nM | – | –
GUGACGAAUGUAGGAUAUGCUGAGGAUAACUCAGCAGAAGGACAUGAGGAUCACCCAUGUACUAAUAGUGAUAAUAAACGUCAC | 14.8 nM | 82.5 nM | – | –
GUGACGAUGUAAGGAUAUGCUGAGGAAUACUCAGCAGAAGGUACAUGAGGAUCACCCAUGUAAAUAAUAAGAAAUAAACGUCAC | 16 nM | 24.9 nM | – | –
GUGAGUAGUCAGGAUAUGCUGUACAAAAGUACAGCAGAAGGGAUUACAUGAGGAUCACCCAUGUUUACCUCAUG | 574 nM | 884 nM | – | –
GUGCACACUCGAGGAUAUCGGAGAGUACUCCUUCGAGAAGGCGAUUCGUGCCGUGUUAUUCUGGACAUGAGGAUCACCCAUGUG | – | – | 125 nM | 39.9 nM
GUGCCUUGGGAGAAGGCCCAAUGCAAAGCAUAGGGAGGAUAUUCAUAUAAUAAAUAAACAUGAGGAUCACCCAUGUGGCACAAA | – | – | 479 nM | 33.3 nM
GUGCGGUAGGAGAAGGACGGAGGCUUCAUUACAUACAUGAGGAUCACCCAUGUAGGAUAUCCUACCUCACGCGGCCUCCUUCUG | 6.52 nM | 7.65 nM | – | –
GUGCGGUCAGGAUAUGCAUGGCGGGACUUGCGUCGUGGCGUGGAGAAGGGACAUGAGGAUCACCCAUGUGGAGC | 51.4 nM | 54.2 nM | – | –
GUGCGGUGAGGAUAUACGUAGGUACAGAUCUGUGUGUUCCUACAUGAGGAUCACCCAUGUAGAAGGCAUGGCAC | 49.6 nM | 136 nM | – | –

Sequence | apparent Kd [1] | apparent Kd [2] | apparent Kd [3] | apparent Kd [4]
GUGCGUGGCUAGGAUAUUGUGGAGUUUAGUCAGCGAGAAGGAGCCACAUGAGGAUCACCCAUGUGGUGUUGCUC | 40.5 nM | 101 nM | – | –
GUGCUACAGCGGCGCACGAGACAUGAGGAUCACCCAUGUGACAGAAGGGACUUGUUAAAGGUAGGUCAGGAUAUGUCUUAAAAG | – | – | 291 nM | 81.4 nM
GUGGCACAUGAGGAUCACCCAUGUCAGGAUAUCGCGUGUUUUUUUUCGGCCGCGCGCGCGAGAAGGGACGUCUU | 27.1 nM | 29.8 nM | – | –
GUGGUCAGACAUGAGGAUCACCCAUGUGGAAUAAAUAACAGACAGGAUAUCCAAUAUAGGAUAUAGGAGAAGGGUCGAUUGGUG | – | – | 73.1 nM | 74.2 nM
GUGGUCAGACAUGAGGAUCACCCAUGUGGAAUAAAUAAGGGUUAGGAUAUGCAAUAUAGGAUAUAGCAGAAGGGAUGGUUGGUG | – | – | 128 nM | 173 nM
GUGGUGCAUAUACGUGGAGGUACAUGAGGAUCACCCAUGUAAGAGGAUAUGCGGAUACUAGCUCAGCAGAAGGCUUACAAAUGA | 13.1 nM | 51.5 nM | – | –
GUGUACAGAGGAUAUACAUAAGCUAGGAAACUAGCAACCUCACAUGAGGAUCACCCAUGUAGAAGGCUGUACAC | 189 nM | 59.6 nM | – | –
GUGUACAGAGGAUAUACUGGAGCUAGGAAACUAGCAACCUCACAUGAGGAUCACCCAUGUAGAAGGCUGUACAC | 402 nM | 25.8 nM | – | –
GUGUACAGAGGAUAUAUAUGAGCUAGGAAACUAGCAACCUCACAUGAGGAUCACCCAUGUAGAAGGCUGUACAC | 103 nM | 346 nM | – | –
GUGUACAGAGGAUAUGCUUGAAUCUAGCGAAGCUAGGUUCGACAUGAGGAUCACCCAUGUAGAAGGCUGUACAC | 13.6 nM | 12.7 nM | – | –
GUGUACGGAGGAUAUAUAUGGGCAGCAUACGCUGCAGCUUCACAUGAGGAUCACCCAUGUAGAAGGCUGUGCAC | 22.4 nM | 129 nM | – | –
GUGUAGAUAGGAUAUACGAGAGUCUAGCGAAGCUAGAUUCUACAUGAGGAUCACCCAUGUAGAAGGGUCUACAC | 16.5 nM | 19.2 nM | – | –
GUGUAGUCAGGAUAUACAUAGGAAGAGAAGAGAAGAGAAGUACAUGAGGAUCACCCAUGUAGAAGGGACAGUGU | 24.3 nM | 25.1 nM | – | –
GUUAAACAUGAGGAUCACCCAUGUAAGGAUAUGCUGCGGUAGAGAUGAAGUGAAUGCAGCAGAAGGUACAAUUG | 124 nM | 109 nM | – | –
GUUAAGUGAGGAUAUGGUGAGUAGUGCCAGAGCGCUGCUCACCAGAAGGCACAUGAGGAUCACCCAUGUAUAGC | 15.7 nM | 31.5 nM | – | –
GUUACAUGAGGAUCACCCAUGUAUGUGUGGGAGUAAGUGUCUUAGGAUAUCUAUUAUUUAAUGUAAGAGAAGGAAGAUUGUUGU | – | – | 113 nM | 124 nM
GUUAUGCAGCAGGAUAUCCAUCCGCGGUAUGAUGGAGAAGGGCUGACAUGAGGAUCACCCAUGUGCGUCCUAGG | 40.3 nM | 97.1 nM | – | –
GUUAUGUCAGGAUAUGCUUAUGGUGGGUGCUCAGACAUGAUGCAGAAGGGACAUGAGGAUCACCCAUGUACUGU | 593 nM | 435 nM | – | –
